In ChEMBL document CHEMBL2424634, “Synthesis and SAR studies of 5-(pyridin-4-yl)-1,3,4-thiadiazol-2-amine derivatives as potent inhibitors of Bloom helicase” (Bioorg Med Chem Lett, 2013):
Values after ≈ are worked out from the molar mass of the structure shown. Active and inactive are the calls of the source. The calls are words filed in the database; no cut-off is given here.

What was measured:
[1] = target: T1, RecQ-like DNA helicase BLM (Homo sapiens, UniProt P54132); assay: Inhibition of BLM (unknown origin) by gel-based DNA unwinding assay
Homo sapiens [2] = organism: Homo sapiens; assay: Selectivity ratio of IC50 for WRN (unknown origin) to IC50 for BLM (unknown origin)
[3] = target: Bifunctional 3'-5' exonuclease/ATP-dependent helicase WRN (Homo sapiens, UniProt Q14191); assay: Inhibition of WRN (unknown origin) by gel-based DNA unwinding assay
[4] = target: T2, ATP-dependent DNA helicase Q1 (Homo sapiens, UniProt P46063); assay: Inhibition of RECQ1 (unknown origin) by gel-based DNA unwinding assay
T2 sequence (P46063 whole entry): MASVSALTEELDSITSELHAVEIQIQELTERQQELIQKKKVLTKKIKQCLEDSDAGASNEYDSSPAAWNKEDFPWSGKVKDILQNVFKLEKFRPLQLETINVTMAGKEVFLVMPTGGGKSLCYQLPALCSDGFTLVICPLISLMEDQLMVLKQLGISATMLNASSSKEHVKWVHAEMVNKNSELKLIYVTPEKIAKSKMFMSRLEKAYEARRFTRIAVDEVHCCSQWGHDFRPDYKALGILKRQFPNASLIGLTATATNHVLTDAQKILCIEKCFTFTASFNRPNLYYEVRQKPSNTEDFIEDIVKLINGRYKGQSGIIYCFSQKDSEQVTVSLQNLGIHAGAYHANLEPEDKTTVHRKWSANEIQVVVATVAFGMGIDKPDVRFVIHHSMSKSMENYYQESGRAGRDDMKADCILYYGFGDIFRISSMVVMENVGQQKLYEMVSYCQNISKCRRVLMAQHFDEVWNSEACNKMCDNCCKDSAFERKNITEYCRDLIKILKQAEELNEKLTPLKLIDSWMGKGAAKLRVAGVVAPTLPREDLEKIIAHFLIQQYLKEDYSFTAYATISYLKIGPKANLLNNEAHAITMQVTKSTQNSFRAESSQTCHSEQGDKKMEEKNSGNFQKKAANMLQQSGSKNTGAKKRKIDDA

[5] = Metabolic stability of the compound in mouse plasma assessed as compound remaining after 5 hrs; format: ADME, cell-free; conditions: read-out: Stability
Liver = assay: Half life in mouse liver microsomes in presence of NADPH; format: ADME, Microsome
[6] = Kinetic solubility of the compound in PBS buffer at pH 7.4; format: physicochemical; conditions: read-out: Kinetic_solubility
Summary of the method: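 Kinetic solubility in PBS, pH 7.4, determined by chemiluminescent nitrogen detection (CLND) and by UV-Vis detection.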

[7] = target: T1, RecQ-like DNA helicase BLM; assay: Displacement of TAMRA-labeled oligonucleotide from BLM (unknown origin)
Homo sapiens [8] = organism: Homo sapiens; assay: Increase of sister chromatid exchange in human BLM-deficient PSNG13 cells at 1 to 5 uM; format: functional
Summary of the method: (§1)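 Used an isogenic pair of cell lines derived from GM08505 Bloom syndrome cells: PSNF5 (expresses BLM) and PSNG13 (lacks BLM). Cells were treated across a dose range and sister chromatid exchange frequency was scored.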

[9] = target: T1, RecQ-like DNA helicase BLM; assay: Inhibition of BLM in human PSNF5 cells assessed as increase of sister chromatid exchange at 1 to 5 uM; format: cell-based; summary of the method: as §1
[10] = target: T1, RecQ-like DNA helicase BLM; assay: Inhibition of BLM (unknown origin) binding to single-stranded DNA by fluorescence polarization analysis
[11] = target: T1, RecQ-like DNA helicase BLM; assay: Non-competitive inhibition of BLM (unknown origin) using ATP by Lineweaver-Burk double reciprocal plot analysis

Bifunctional 3'-5' exonuclease/ATP-dependent helicase WRN, sequence (Q14191 whole entry): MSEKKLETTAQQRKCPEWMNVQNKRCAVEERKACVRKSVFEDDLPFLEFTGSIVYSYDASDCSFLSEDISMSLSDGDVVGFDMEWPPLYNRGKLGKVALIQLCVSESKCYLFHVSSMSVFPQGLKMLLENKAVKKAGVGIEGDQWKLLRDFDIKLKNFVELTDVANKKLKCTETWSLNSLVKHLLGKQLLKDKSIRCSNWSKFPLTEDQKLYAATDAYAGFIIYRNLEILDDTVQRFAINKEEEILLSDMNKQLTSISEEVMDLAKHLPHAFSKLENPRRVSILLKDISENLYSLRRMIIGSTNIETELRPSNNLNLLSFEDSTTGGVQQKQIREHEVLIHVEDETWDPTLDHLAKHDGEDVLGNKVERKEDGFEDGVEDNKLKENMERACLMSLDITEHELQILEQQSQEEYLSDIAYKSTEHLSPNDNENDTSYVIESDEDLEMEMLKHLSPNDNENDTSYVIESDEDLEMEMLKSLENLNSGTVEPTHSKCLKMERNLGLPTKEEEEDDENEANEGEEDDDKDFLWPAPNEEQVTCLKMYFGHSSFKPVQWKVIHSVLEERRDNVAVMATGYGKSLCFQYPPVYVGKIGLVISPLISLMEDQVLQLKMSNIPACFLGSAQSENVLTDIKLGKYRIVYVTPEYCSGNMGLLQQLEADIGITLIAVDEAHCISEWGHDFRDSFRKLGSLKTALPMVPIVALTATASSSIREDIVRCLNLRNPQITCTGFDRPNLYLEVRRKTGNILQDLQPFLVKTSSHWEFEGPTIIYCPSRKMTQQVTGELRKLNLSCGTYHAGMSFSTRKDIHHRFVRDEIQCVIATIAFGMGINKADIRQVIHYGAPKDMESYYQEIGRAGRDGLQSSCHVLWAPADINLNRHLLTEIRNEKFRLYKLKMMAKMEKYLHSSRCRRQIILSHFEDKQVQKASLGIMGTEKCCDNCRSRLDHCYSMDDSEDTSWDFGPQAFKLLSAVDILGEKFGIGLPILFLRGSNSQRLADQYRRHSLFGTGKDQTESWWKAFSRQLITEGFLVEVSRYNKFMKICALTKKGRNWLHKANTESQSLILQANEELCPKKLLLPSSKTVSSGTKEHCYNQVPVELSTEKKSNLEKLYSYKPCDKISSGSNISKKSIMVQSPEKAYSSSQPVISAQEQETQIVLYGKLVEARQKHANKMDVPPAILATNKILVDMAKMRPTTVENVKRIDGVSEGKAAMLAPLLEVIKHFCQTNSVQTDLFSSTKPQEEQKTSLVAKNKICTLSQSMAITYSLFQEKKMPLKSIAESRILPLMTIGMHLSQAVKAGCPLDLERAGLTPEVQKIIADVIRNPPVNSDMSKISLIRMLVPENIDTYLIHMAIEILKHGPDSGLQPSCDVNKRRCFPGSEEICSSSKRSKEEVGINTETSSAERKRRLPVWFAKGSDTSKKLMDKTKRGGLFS
T1 sequence (P54132 whole entry): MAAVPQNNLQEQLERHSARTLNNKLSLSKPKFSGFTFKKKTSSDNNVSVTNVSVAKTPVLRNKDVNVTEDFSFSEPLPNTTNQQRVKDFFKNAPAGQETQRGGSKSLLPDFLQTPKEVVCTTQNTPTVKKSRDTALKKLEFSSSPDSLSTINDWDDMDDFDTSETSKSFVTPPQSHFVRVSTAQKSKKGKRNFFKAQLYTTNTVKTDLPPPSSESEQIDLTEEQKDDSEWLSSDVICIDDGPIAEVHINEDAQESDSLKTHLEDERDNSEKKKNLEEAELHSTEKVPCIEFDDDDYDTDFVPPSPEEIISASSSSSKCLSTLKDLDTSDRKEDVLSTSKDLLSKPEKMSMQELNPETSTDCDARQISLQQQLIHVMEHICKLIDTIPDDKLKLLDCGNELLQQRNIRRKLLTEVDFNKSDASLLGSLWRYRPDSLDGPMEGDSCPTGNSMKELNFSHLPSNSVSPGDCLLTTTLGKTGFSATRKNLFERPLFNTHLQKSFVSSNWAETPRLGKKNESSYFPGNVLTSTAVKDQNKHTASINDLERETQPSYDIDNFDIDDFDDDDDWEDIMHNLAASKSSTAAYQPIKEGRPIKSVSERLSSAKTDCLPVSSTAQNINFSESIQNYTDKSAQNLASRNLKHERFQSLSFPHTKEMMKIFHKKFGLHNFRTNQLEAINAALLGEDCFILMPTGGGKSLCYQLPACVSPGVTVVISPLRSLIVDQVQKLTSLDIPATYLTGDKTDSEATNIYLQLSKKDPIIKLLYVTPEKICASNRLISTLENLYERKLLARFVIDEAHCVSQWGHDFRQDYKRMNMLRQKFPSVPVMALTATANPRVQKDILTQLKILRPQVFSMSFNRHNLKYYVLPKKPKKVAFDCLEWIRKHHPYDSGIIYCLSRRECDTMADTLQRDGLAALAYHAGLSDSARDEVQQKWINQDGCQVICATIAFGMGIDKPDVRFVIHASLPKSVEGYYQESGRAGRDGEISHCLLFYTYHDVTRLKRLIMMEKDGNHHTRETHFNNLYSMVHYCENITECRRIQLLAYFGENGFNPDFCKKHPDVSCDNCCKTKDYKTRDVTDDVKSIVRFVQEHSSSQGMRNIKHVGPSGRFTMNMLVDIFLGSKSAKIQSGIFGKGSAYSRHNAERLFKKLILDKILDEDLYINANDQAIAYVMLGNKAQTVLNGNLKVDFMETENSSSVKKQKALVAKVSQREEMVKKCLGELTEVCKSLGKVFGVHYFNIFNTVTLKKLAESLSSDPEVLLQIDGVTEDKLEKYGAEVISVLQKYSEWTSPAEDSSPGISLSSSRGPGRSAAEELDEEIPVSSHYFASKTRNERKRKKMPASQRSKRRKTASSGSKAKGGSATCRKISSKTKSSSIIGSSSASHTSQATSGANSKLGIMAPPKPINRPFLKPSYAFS

| SMILES | IC50 [1] | IC50 ([1]; read-out: IC50) | further results |
| --- | --- | --- | --- |
| CN(C(=O)Nc1ccc2ccccc2c1)c1nnc(-c2ccncc2)s1 | Not Active | – | – |
| O=S(=O)(Cc1ccc(Cl)c(Cl)c1)Nc1nnc(-c2ccncc2)s1 | Not Active | – | – |
| O=C(Nc1ccc(Cl)c(Cl)c1)Nc1ccnc(-c2ccncc2)n1 | Not Active | – | – |
| N#Cc1ccc(NC(=O)Nc2nnc(-c3ccncc3)s2)cc1Cl | – | 1.6 µM | – |
| O=C(Nc1ccc(Cl)c(Cl)c1)Nc1ccc(-c2ccncc2)s1 | Not Active | – | – |
| O=C(Nc1ccc(Cl)c(Cl)c1)Nc1ncc(-c2ccncc2)s1 | Not Active | – | – |
| O=C(Nc1ccc(Cl)c(Cl)c1)Nc1nnc(N2CCNCC2)s1 | Not Active | – | – |
| NC(=Nc1ccc(Cl)c(Cl)c1)Nc1nnc(-c2ccncc2)s1 | – | 14.1 µM | – |
| O=C(Nc1ccc(Cl)c(Cl)c1)Nc1nnc(-c2ccncc2)o1 | Not Active | – | – |
| O=C(Nc1ccc(Cl)c(Cl)c1)NC1CCN(c2ccncc2)CC1 | Not Active | – | – |
| O=C(Nc1ccc(Cl)c(Cl)c1)N1CCN(c2ccncc2)CC1 | Not Active | – | – |
| O=C(Nc1ccc(Cl)c(Cl)c1)Nc1nnc(C2CCCCC2)s1 | Not Active | – | – |
| N#Cc1ccc(NC(=O)Nc2nnc(-c3ccncc3)s2)cc1Br | – | 0.91 µM | – |
| O=C(Nc1ccc(F)c(C(F)(F)F)c1)Nc1nnc(-c2ccncc2)s1 | – | – | remaining at 5 h [5]: 100%; t1/2 (Liver): > 1.33 h; solubility kinetic [6]: 1 µM (≈ 0.383 µg/mL); IC50 [3]: 2.7 µM; IC50 [4]: > 50 µM |
| O=C(Nc1ccc(Cl)c(Cl)c1)Nc1nnc(-c2ccccn2)s1 | Not Active | – | – |
| CN1CCN(c2nnc(NC(=O)Nc3ccc(Cl)c(Cl)c3)s2)CC1 | Not Active | – | – |
| O=C(Nc1ccc(-n2ccnc2)c(F)c1)Nc1nnc(-c2ccncc2)s1 | – | 10 µM | – |
| O=C(Nc1nnc(-c2ccncc2)s1)Oc1ccc2ccccc2c1 | Not Active | – | – |
| N#C/N=C(/Nc1ccc(F)c(C(F)(F)F)c1)Nc1nnc(-c2ccncc2)s1 | Not Active | – | – |
| O=C(Cc1ccc2ccccc2c1)Nc1nnc(-c2ccncc2)s1 | Not Active | – | – |
| O=C(Nc1ccc(-n2cncn2)c(C(F)(F)F)c1)Nc1nnc(-c2ccncc2)s1 | – | 36 µM | – |
| N#Cc1ccc(NC(=O)Nc2nnc(-c3ccncc3)s2)cc1C(F)(F)F | – | 5.6 µM | – |
| O=c1c(Nc2ccc(Cl)c(Cl)c2)c(Nc2nnc(-c3ccncc3)s2)c1=O | – | 4.3 µM | – |
| O=C(Nc1ccc(Cl)c(Cl)c1)N1CCC(c2ccncc2)C1 (stereo not given) | Not Active | – | – |
| O=C(Nc1ccc(-c2cn[nH]c2)c(C(F)(F)F)c1)Nc1nnc(-c2ccncc2)s1 | – | 14.2 µM | – |
| O=C(Nc1ccc(Cl)c(Cl)c1)Nc1nc(-c2ccncc2)cs1 | – | 28.1 µM | – |
| O=C(Nc1ccc(Cl)c(Cl)c1)Nc1nnc(NC2CCNCC2)s1 | Not Active | – | – |
| O=C(Nc1ccc(Cl)c(Cl)c1)Nc1cc(-c2ccncc2)n[nH]1 | Not Active | – | – |
| O=C(Nc1ccc(Cl)c(Cl)c1)Nc1cccc(-c2ccncc2)n1 | – | 4 µM | – |

Further lines, with some results ahead:

| IC50 [1] | IC50 ([1]; read-out: IC50) | SMILES | further results |
| --- | --- | --- | --- |
| – | 13.4 µM | Cc1cc(NC(=O)Nc2nnc(-c3ccncc3)s2)ccc1Br | – |
| – | 8.9 µM | O=C(Nc1ccc(F)c(F)c1)Nc1nnc(-c2ccncc2)s1 | – |
| – | 0.11 µM | N#Cc1cc(NC(=O)Nc2nnc(-c3ccncc3)s2)ccc1Br | Ratio IC50 (Homo sapiens [2]): 10; IC50 [3]: 1.1 µM; IC50 [4]: > 50 µM |
| – | 1.3 µM | O=C(Nc1ccc(Cl)c([N+](=O)[O-])c1)Nc1nnc(-c2ccncc2)s1 | – |
| – | 49 µM | Nc1ccc(-c2nnc(NC(=O)Nc3ccc(Cl)c(Cl)c3)s2)cc1 | – |
| Not Active | – | O=C(Nc1ccc(Cl)c(Cl)c1)Nc1nnc(-c2ccccc2)s1 | – |
| – | 40 µM | O=C(Nc1ccc(Cl)cc1)Nc1nnc(-c2ccncc2)s1 | – |
| – | 0.3 µM | N#Cc1cc(NC(=O)Nc2nnc(-c3ccncc3)s2)ccc1F | Ratio IC50 (Homo sapiens [2]): 7.3; IC50 [3]: 2.2 µM; IC50 [4]: > 50 µM |
| – | 2.1 µM | O=C(Nc1ccc(Br)c(Br)c1)Nc1nnc(-c2ccncc2)s1 | Ratio IC50 (Homo sapiens [2]): 1.4; IC50 [3]: 2.9 µM |
| – | 7.9 µM | N#Cc1ccc(NC(=O)Nc2nnc(-c3ccncc3)s2)cc1 | – |
| – | 8.9 µM | N#Cc1cccc(NC(=O)Nc2nnc(-c3ccncc3)s2)c1 | – |
| – | 40 µM | Nc1ccc(NC(=O)Nc2nnc(-c3ccncc3)s2)cc1C(F)(F)F | – |
| – | 14.1 µM | O=C(Nc1ccc(F)cc1)Nc1nnc(-c2ccncc2)s1 | – |
| – | 1.1 µM | N#Cc1cc(NC(=O)Nc2nnc(-c3ccncc3)s2)ccc1-c1cn[nH]c1 | remaining at 5 h [5]: 100%; inhibition [7]: Active; Ratio IC50 (Homo sapiens [2]): 6.5; t1/2 (Liver): > 1.33 h; Activity (Homo sapiens [8]): inactive; solubility kinetic [6]: 10 µM (≈ 3.88 µg/mL); inhibition [9]: Dose-dependent effect; inhibition [10]: Dose-dependent effect; inhibition [11]: Active; IC50 [3]: 7.1 µM; IC50 [4]: > 50 µM |
| – | 11.2 µM | Nc1cc(NC(=O)Nc2nnc(-c3ccncc3)s2)ccc1Cl | – |
| – | 16.8 µM | Cc1cc(NC(=O)Nc2nnc(-c3ccncc3)s2)ccc1-c1cn[nH]c1 | – |
| – | 3.2 µM | Cc1cc(NC(=O)Nc2nnc(-c3ccncc3)s2)ccc1C#N | – |
| – | 4 µM | S=C(Nc1ccc(Cl)c(Cl)c1)Nc1nnc(-c2ccncc2)s1 | – |
| – | 3.5 µM | O=C(Nc1ccc(Cl)c(Cl)c1)Nc1nnc(-c2cccnc2)s1 | – |
| – | 1.8 µM | N#Cc1cc(NC(=O)Nc2nnc(-c3ccncc3)s2)ccc1-c1ccc[nH]1 | – |
| Not Active | – | O=C(Nc1ccccc1)Nc1nnc(-c2ccncc2)s1 | – |
| – | 15.8 µM | Cc1cc(NC(=O)Nc2nnc(-c3ccncc3)s2)ccc1F | – |
| – | 14.1 µM | O=C(Nc1ccc(-n2cncn2)c(F)c1)Nc1nnc(-c2ccncc2)s1 | – |
| – | 1.4 µM | O=C(Nc1ccc(Cl)c(Cl)c1)Nc1nnc(-c2ccncc2)s1 | Ratio IC50 (Homo sapiens [2]): 2.4; IC50 [3]: 3.4 µM; IC50 [4]: > 50 µM |
| – | 12.6 µM | O=C(Nc1ccc(Br)cc1)Nc1nnc(-c2ccncc2)s1 | – |
| – | 0.1 µM | N#Cc1cc(NC(=O)Nc2nnc(-c3ccncc3)s2)ccc1Cl | Ratio IC50 (Homo sapiens [2]): 16; IC50 [3]: 1.6 µM |
| – | 7.1 µM | O=C(Nc1ccc(Cl)c(C(F)(F)F)c1)Nc1nnc(-c2ccncc2)s1 | – |
| – | 7.9 µM | Cc1cc(NC(=O)Nc2nnc(-c3ccncc3)s2)ccc1Cl | – |
